Laboratory results taken from ChEMBL document CHEMBL3102843, “Synthesis and antifungal activity of substituted 2,4,6-pyrimidinetrione carbaldehyde hydrazones” (Bioorg Med Chem, 2014).
In brackets after ≈: the same amount, converted by molar mass. Activity calls are given as the source filed them. The rule behind the calls is not given here.

What was measured:
Nakaseomyces glabratus = experiment: Antifungal activity against Candida glabrata ATCC 48435 after 48 to 72 hrs by broth microdilution method; type: functional
In short: (§1)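 Broth microdilution per NCCLS. Organisms were subcultured on Sabouraud agar. Inoculum was 5–7 colonies from YM agar in sterile water, adjusted to 0.5 McFarland at 530 nm (1–5×10⁶ cells/mL stock), held 30 min at RT, then diluted 1:50 in HEPES-buffered RPMI 1640. DMSO stocks were twofold-diluted, with final DMSO ≤1%. Plates ran 48–72 h at 35 °C, humid. MIC is the lowest concentration giving ≥80% growth reduction vs drug-free wells, scored visually. Fluconazole or amphotericin B ran as drug control.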

Candida albicans = experiment: Antifungal activity against Candida albicans ATCC 10231 after 48 to 72 hrs by broth microdilution method; type: functional; in short: as §1

CN1C(=O)C(/C=N/N)C(=O)N(C)C1=O
MIC80 (Nakaseomyces glabratus): 16 µg/mL (≈ 80.7 µM) | MIC80 (Candida albicans): 125 µg/mL (≈ 631 µM)

CN1C(=O)C(/C(=N/Nc2ccc(C(=O)O)cc2)c2ccccc2)C(=O)N(C)C1=O
MIC80 (Nakaseomyces glabratus): inactive | MIC80 (Candida albicans): inactive

C/C(=N\CCCCCC(=O)O)C1C(=O)NC(=O)NC1=O
MIC80 (Nakaseomyces glabratus): inactive | MIC80 (Candida albicans): inactive

C/C(=N\c1ccncc1)C1C(=O)NC(=O)NC1=O
MIC80 (Nakaseomyces glabratus): inactive | MIC80 (Candida albicans): inactive

N/N=C/C1C(=O)NC(=O)NC1=O
MIC80 (Nakaseomyces glabratus): 16 µg/mL (≈ 94 µM) | MIC80 (Candida albicans): 125 µg/mL (≈ 735 µM)

O=C1NC(=O)C(=Cc2ccoc2)C(=O)N1
MIC80 (Nakaseomyces glabratus): inactive | MIC80 (Candida albicans): inactive

O=C1NC(=O)C(=Cc2ccc(O)cc2)C(=O)N1
MIC80 (Nakaseomyces glabratus): inactive | MIC80 (Candida albicans): inactive

O=C1NC(=O)C(/C=N/c2ccccc2)C(=O)N1
MIC80 (Nakaseomyces glabratus): inactive | MIC80 (Candida albicans): inactive

O=C1NC(=O)C(=Cc2ccccc2O)C(=O)N1
MIC80 (Nakaseomyces glabratus): 8 µg/mL (≈ 34.5 µM) | MIC80 (Candida albicans): inactive

O=C1NC(=O)C(/C=N/c2ccc([N+](=O)[O-])cc2)C(=O)N1
MIC80 (Nakaseomyces glabratus): inactive | MIC80 (Candida albicans): inactive

CN1C(=O)C(/C=N/c2ccc(-c3ccccc3)cc2)C(=O)N(C)C1=O
MIC80 (Nakaseomyces glabratus): inactive | MIC80 (Candida albicans): inactive

CN1C(=O)C(/C=N/c2nnc[nH]2)C(=O)N(C)C1=O
MIC80 (Nakaseomyces glabratus): inactive | MIC80 (Candida albicans): inactive

CN1C(=O)C(/C=N/c2ccccn2)C(=O)N(C)C1=O
MIC80 (Nakaseomyces glabratus): inactive | MIC80 (Candida albicans): inactive

Cc1ccc(S(=O)(=O)N/N=C/C2C(=O)N(C)C(=O)N(C)C2=O)cc1
MIC80 (Nakaseomyces glabratus): inactive | MIC80 (Candida albicans): inactive

CN/N=C(\C)C1C(=O)N(C)C(=O)N(C)C1=O
MIC80 (Nakaseomyces glabratus): inactive | MIC80 (Candida albicans): inactive

CN1C(=O)C(=C/C=C/c2ccccc2)C(=O)N(C)C1=O
MIC80 (Nakaseomyces glabratus): 125 µg/mL (≈ 462 µM) | MIC80 (Candida albicans): 62 µg/mL (≈ 229 µM)

COc1ccc(/N=C(\C)C2C(=O)NC(=O)NC2=O)cc1
MIC80 (Nakaseomyces glabratus): inactive | MIC80 (Candida albicans): inactive

COC(=O)N/N=C(\C)C1C(=O)N(C)C(=O)N(C)C1=O
MIC80 (Nakaseomyces glabratus): inactive | MIC80 (Candida albicans): inactive

O=C1NC(=O)C(/C=N/NS(=O)(=O)c2ccccc2)C(=O)N1
MIC80 (Nakaseomyces glabratus): inactive | MIC80 (Candida albicans): inactive

CN1C(=O)C(/C(=N/Nc2ccc([N+](=O)[O-])cc2[N+](=O)[O-])c2ccc(O)cc2)C(=O)N(C)C1=O
MIC80 (Nakaseomyces glabratus): inactive | MIC80 (Candida albicans): inactive

CN1C(=O)C(/C=N/c2ccc(O)cc2)C(=O)N(C)C1=O
MIC80 (Nakaseomyces glabratus): inactive | MIC80 (Candida albicans): inactive

O=C1NC(=O)C(/C=N/Nc2ccc([N+](=O)[O-])cc2[N+](=O)[O-])C(=O)N1
MIC80 (Nakaseomyces glabratus): 125 µg/mL (≈ 372 µM) | MIC80 (Candida albicans): inactive

COC(=O)N/N=C/C1C(=O)NC(=O)NC1=O
MIC80 (Nakaseomyces glabratus): inactive | MIC80 (Candida albicans): inactive

C/C(=N\c1ccc(O)cc1)C1C(=O)N(C)C(=O)N(C)C1=O
MIC80 (Nakaseomyces glabratus): inactive | MIC80 (Candida albicans): inactive

C/C(=N\NC(=O)c1ccc([N+](=O)[O-])cc1)C1C(=O)NC(=O)NC1=O
MIC80 (Nakaseomyces glabratus): 125 µg/mL (≈ 375 µM) | MIC80 (Candida albicans): inactive

C/C(=N\NS(=O)(=O)c1ccccc1)C1C(=O)NC(=O)NC1=O
MIC80 (Nakaseomyces glabratus): inactive | MIC80 (Candida albicans): inactive

CN1C(=O)C(=Cc2ccc(O)cc2)C(=O)N(C)C1=O
MIC80 (Nakaseomyces glabratus): inactive | MIC80 (Candida albicans): inactive

O=C1NC(=O)C(/C=N/c2ccc(O)cc2)C(=O)N1
MIC80 (Nakaseomyces glabratus): inactive | MIC80 (Candida albicans): inactive

O=C1NC(=O)C(=Cc2ccccc2)C(=O)N1
MIC80 (Nakaseomyces glabratus): inactive | MIC80 (Candida albicans): inactive

C/C(=N\Nc1ccc([N+](=O)[O-])cc1)C1C(=O)NC(=O)N(c2ccccc2)C1=O (stereo unspecified)
MIC80 (Nakaseomyces glabratus): 16 µg/mL (≈ 42 µM) | MIC80 (Candida albicans): 31.5 µg/mL (≈ 82.6 µM)

C/C(=N\NC(=O)c1ccccc1)C1C(=O)N(C)C(=O)N(C)C1=O
MIC80 (Nakaseomyces glabratus): inactive | MIC80 (Candida albicans): inactive

O=C1NC(=O)C(/C=N/n2cnnc2)C(=O)N1
MIC80 (Nakaseomyces glabratus): inactive | MIC80 (Candida albicans): inactive

O=C1NC(=O)C(=C/C=C/c2ccccc2)C(=O)N1
MIC80 (Nakaseomyces glabratus): inactive | MIC80 (Candida albicans): 62 µg/mL (≈ 256 µM)

C/C(=N\Nc1ccccc1)C1C(=O)NC(=O)NC1=O
MIC80 (Nakaseomyces glabratus): 2 µg/mL (≈ 7.68 µM) | MIC80 (Candida albicans): 2 µg/mL (≈ 7.68 µM)

CN1C(=O)C(/C=N/C2N=NN=N2)C(=O)N(C)C1=O
MIC80 (Nakaseomyces glabratus): inactive | MIC80 (Candida albicans): inactive

C/C(=N\NS(=O)(=O)c1ccc(C)cc1)C1C(=O)NC(=O)NC1=O
MIC80 (Nakaseomyces glabratus): inactive | MIC80 (Candida albicans): inactive

COC(=O)N/N=C(\c1ccc([N+](=O)[O-])cc1)C1C(=O)NC(=O)NC1=O
MIC80 (Nakaseomyces glabratus): inactive | MIC80 (Candida albicans): inactive

O=C1NC(=O)C(=Cc2cccc3ccccc23)C(=O)N1
MIC80 (Nakaseomyces glabratus): inactive | MIC80 (Candida albicans): 125 µg/mL (≈ 469 µM)

CN1C(=O)C(/C=N/NC(=O)c2ccccc2)C(=O)N(C)C1=O
MIC80 (Nakaseomyces glabratus): inactive | MIC80 (Candida albicans): inactive

COc1ccc(C(=O)N/N=C(\C)C2C(=O)N(C)C(=O)N(C)C2=O)cc1
MIC80 (Nakaseomyces glabratus): inactive | MIC80 (Candida albicans): inactive

COc1ccc(/N=C/C2C(=O)N(C)C(=O)N(C)C2=O)cc1
MIC80 (Nakaseomyces glabratus): inactive | MIC80 (Candida albicans): inactive

CN1C(=O)C(=Cc2ccc(O)cc2O)C(=O)N(C)C1=O
MIC80 (Nakaseomyces glabratus): 2 µg/mL (≈ 7.24 µM) | MIC80 (Candida albicans): inactive

COc1ccc(/N=C(\C)C2C(=O)N(C)C(=O)N(C)C2=O)cc1
MIC80 (Nakaseomyces glabratus): inactive | MIC80 (Candida albicans): inactive

COc1ccc(/C(=N\CCCCCC(=O)O)C2C(=O)NC(=O)NC2=O)cc1
MIC80 (Nakaseomyces glabratus): inactive | MIC80 (Candida albicans): inactive

O=C1NC(=O)C(/C=N/C2N=NN=N2)C(=O)N1
MIC80 (Nakaseomyces glabratus): inactive | MIC80 (Candida albicans): inactive

CN1C(=O)C(/C=N/c2cccc(O)c2)C(=O)N(C)C1=O
MIC80 (Nakaseomyces glabratus): inactive | MIC80 (Candida albicans): inactive

C/C(=N\N)C1C(=O)NC(=O)NC1=O
MIC80 (Nakaseomyces glabratus): inactive | MIC80 (Candida albicans): inactive

CN1C(=O)C(=Cc2ccc(N(C)C)cc2)C(=O)N(C)C1=O
MIC80 (Nakaseomyces glabratus): inactive | MIC80 (Candida albicans): inactive

C/C(=N\c1ccccc1)C1C(=O)NC(=O)NC1=O
MIC80 (Nakaseomyces glabratus): inactive | MIC80 (Candida albicans): inactive

COC(=O)N/N=C(\c1ccc(O)cc1)C1C(=O)N(C)C(=O)N(C)C1=O
MIC80 (Nakaseomyces glabratus): inactive | MIC80 (Candida albicans): inactive

C/C(=N\N)C1C(=O)N(C)C(=O)N(C)C1=O
MIC80 (Nakaseomyces glabratus): inactive | MIC80 (Candida albicans): inactive

COc1ccc(/N=C/C2C(=O)NC(=O)NC2=O)cc1
MIC80 (Nakaseomyces glabratus): inactive | MIC80 (Candida albicans): inactive

C/C(=N\NS(=O)(=O)c1ccccc1)C1C(=O)N(C)C(=O)N(C)C1=O
MIC80 (Nakaseomyces glabratus): inactive | MIC80 (Candida albicans): inactive

O=C1NC(=O)C(/C=N/c2ccccn2)C(=O)N1
MIC80 (Nakaseomyces glabratus): inactive | MIC80 (Candida albicans): inactive

CN1C(=O)C(/C=N/NS(=O)(=O)c2ccccc2)C(=O)N(C)C1=O
MIC80 (Nakaseomyces glabratus): inactive | MIC80 (Candida albicans): inactive

C/C(=N\Nc1ccc([N+](=O)[O-])cc1[N+](=O)[O-])C1C(=O)N(C)C(=O)N(C)C1=O
MIC80 (Nakaseomyces glabratus): inactive | MIC80 (Candida albicans): inactive

COC(=O)N/N=C(\C)C1C(=O)NC(=O)NC1=O
MIC80 (Nakaseomyces glabratus): inactive | MIC80 (Candida albicans): inactive

CN1C(=O)C(/C=N/c2ccccc2)C(=O)N(C)C1=O
MIC80 (Nakaseomyces glabratus): inactive | MIC80 (Candida albicans): inactive

CCCCN1C(=O)NC(=O)C(/C(=N/Nc2ccc([N+](=O)[O-])cc2[N+](=O)[O-])c2ccccc2)C1=O (stereo unspecified)
MIC80 (Nakaseomyces glabratus): inactive | MIC80 (Candida albicans): inactive

O=C1NC(=O)C(C(=NNc2ccc(C(=O)O)cc2)C2C(=O)NC(=O)NC2=O)C(=O)N1
MIC80 (Nakaseomyces glabratus): 125 µg/mL (≈ 300 µM) | MIC80 (Candida albicans): inactive

O=C1NC(=O)C(/C=N/c2cccc(O)c2)C(=O)N1
MIC80 (Nakaseomyces glabratus): inactive | MIC80 (Candida albicans): inactive

O=C1NC(=O)C(/C=N/Nc2ccccc2)C(=O)N1
MIC80 (Nakaseomyces glabratus): 2 µg/mL (≈ 8.12 µM) | MIC80 (Candida albicans): 4 µg/mL (≈ 16.2 µM)

CN1C(=O)C(/C=N/n2cnnc2)C(=O)N(C)C1=O
MIC80 (Nakaseomyces glabratus): inactive | MIC80 (Candida albicans): inactive

O=C1NC(=O)C(/C(=N/Nc2ccc([N+](=O)[O-])cc2[N+](=O)[O-])c2ccccc2)C(=O)N1
MIC80 (Nakaseomyces glabratus): inactive | MIC80 (Candida albicans): inactive

CN(C)c1ccc(C=C2C(=O)NC(=O)NC2=O)cc1
MIC80 (Nakaseomyces glabratus): inactive | MIC80 (Candida albicans): 62 µg/mL (≈ 239 µM)

O=C1NC(=O)N(c2ccccc2)C(=O)/C1=C\c1ccc(O)cc1
MIC80 (Nakaseomyces glabratus): inactive | MIC80 (Candida albicans): inactive

O=C1NC(=O)C(/C=N/NC(=O)c2ccccc2)C(=O)N1
MIC80 (Nakaseomyces glabratus): inactive | MIC80 (Candida albicans): inactive

C/C(=N\c1ccncc1)C1C(=O)N(C)C(=O)N(C)C1=O
MIC80 (Nakaseomyces glabratus): inactive | MIC80 (Candida albicans): inactive

COc1ccc(C(=O)N/N=C(\C)C2C(=O)NC(=O)NC2=O)cc1
MIC80 (Nakaseomyces glabratus): inactive | MIC80 (Candida albicans): inactive

C/C(=N\c1ccccc1)C1C(=O)N(C)C(=O)N(C)C1=O
MIC80 (Nakaseomyces glabratus): inactive | MIC80 (Candida albicans): inactive

C/C(=N\Nc1ccc([N+](=O)[O-])cc1[N+](=O)[O-])C1C(=O)NC(=O)NC1=O
MIC80 (Nakaseomyces glabratus): inactive | MIC80 (Candida albicans): inactive

O=C1NC(=O)N(c2ccccc2)C(=O)C1/C(=N/Nc1ccc([N+](=O)[O-])cc1[N+](=O)[O-])c1ccccc1 (stereo unspecified)
MIC80 (Nakaseomyces glabratus): inactive | MIC80 (Candida albicans): inactive

C/C(=N\NC(=O)c1ccc([N+](=O)[O-])cc1)C1C(=O)N(C)C(=O)N(C)C1=O
MIC80 (Nakaseomyces glabratus): inactive | MIC80 (Candida albicans): inactive

COc1ccc(C=C2C(=O)N(C)C(=O)N(C)C2=O)cc1
MIC80 (Nakaseomyces glabratus): inactive | MIC80 (Candida albicans): inactive

C/C(=N\c1ccc(O)cc1)C1C(=O)NC(=O)NC1=O
MIC80 (Nakaseomyces glabratus): inactive | MIC80 (Candida albicans): inactive

CN1C(=O)C(/C=N/c2ccc([N+](=O)[O-])cc2)C(=O)N(C)C1=O
MIC80 (Nakaseomyces glabratus): inactive | MIC80 (Candida albicans): inactive

O=C1NC(=O)C(/C=N/c2ccncc2)C(=O)N1
MIC80 (Nakaseomyces glabratus): inactive | MIC80 (Candida albicans): inactive

CN/N=C/C1C(=O)NC(=O)NC1=O
MIC80 (Nakaseomyces glabratus): inactive | MIC80 (Candida albicans): inactive
